Measured values taken from ChEMBL document CHEMBL2311301, “Design, synthesis and characterization of novel 1,2-benzisothiazol-3(2H)-one and 1,3,4-oxadiazole hybrid derivatives: potent inhibitors of Dengue and West Nile virus NS2B/NS3 proteases” (Bioorg Med Chem, 2013).

Legend:
[1] = test system: West Nile virus; experiment: Inhibition of WNV NS2B/NS3 protease using Bz-Nle-Lys-Arg-Arg-AMC as substrate at 10 uM by spectrofluorometric analysis relative to control
Outline: (§1)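 Protease (DENV2 NS2B-NS3pro 25 nM; WNV NS2B-NS3pro with 5-residue linker 28 nM) incubated with inhibitor in DMSO, 15 min at 37 °C, in 200 mM Tris·HCl pH 9.5, 6 mM NaCl, 30% glycerol. Reaction started with 5.0 μM substrate. AMC release read at ex 380/em 460 nm. No-protease background subtracted; no-inhibitor control taken as 100%. Triplicates.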

[2] = test system: dengue virus type 2; experiment: Inhibition of DENV2 NS2B/NS3 protease expressed in Escherichia coli Top 10 F' using Bz-Nle-Lys-Arg-Arg-AMC as substrate at 10 uM by spectroflorometer analysis relative to control; outline: as §1
[3] = test system: dengue virus type 2; experiment: Inhibition of DENV2 NS2B/NS3 protease expressed in Escherichia coli Top 10 F' using Bz-Nle-Lys-Arg-Arg-AMC as substrate at 25 uM by spectroflorometer analysis relative to control; outline: as §1
[4] = test system: West Nile virus; experiment: Inhibition of WNV NS2B/NS3 protease using Bz-Nle-Lys-Arg-Arg-AMC as substrate at 25 uM by spectrofluorometric analysis relative to control; outline: as §1
[5] = Inhibition of WNV NS2B/NS3 protease using Bz-Nle-Lys-Arg-Arg-AMC as substrate by spectrofluorometric analysis relative to control; set-up: species or system West Nile virus
Outline: (§2)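 IC50 run in the same single-point format (DENV2 protease 25 nM, WNV protease 28 nM; 15 min preincubation at 37 °C, pH 9.5 Tris buffer, 5.0 μM substrate, fluorescence ex 380/em 460 nm). Twelve inhibitor levels from 10 nM to 25 μM. IC50 from a sigmoidal fit of activity relative to the no-inhibitor control. Triplicates.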

[6] = Inhibition of DENV2 NS2B/NS3 protease expressed in Escherichia coli Top 10 F' using Bz-Nle-Lys-Arg-Arg-AMC as substrate by spectroflorometer analysis relative to control; set-up: species or system dengue virus type 2; outline: as §2
[7] = Competitive inhibition of DENV2 NS2B/NS3 protease expressed in Escherichia coli Top 10 F' using Bz-Nle-Lys-Arg-Arg-AMC as substrate by Michaelis-Menten equation analysis; set-up: species or system dengue virus type 2
Outline: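 DENV2 NS2B-NS3pro construct (NS2B hydrophilic cofactor joined to NS3 protease via Q-R), 25 nM, in 200 mM Tris·HCl pH 9.5, 6 mM NaCl, 30% glycerol, 0.1% CHAPS at 37 °C. Inhibitor at 0, 1.0, 3.0 and 5.0 μM; substrate 0-50 μM; started with enzyme. Initial rates from AMC fluorescence (ex 380/em 460 nm) every 1.5 min, under 5% conversion. Duplicates, repeated three times. Ki from secondary plot of Km,app against inhibitor.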

SMILES	inhibition [1] [%]	inhibition [2] [%]	inhibition [3] [%]	inhibition [4] [%]	IC50 [5] [µM]	IC50 [6] [µM]	Ki [7] [µM]
COc1ccc(Cc2nnc(C(Cc3ccccc3)n3sc4ccccc4c3=O)o2)cc1 (centres undefined)	24.2	28.5	38.6	34.9	–	–	–
COc1ccc(-c2nnc(C(Cc3ccccc3)n3sc4ccccc4c3=O)o2)cc1 (centres undefined)	68.6	65.5	80	73.4	4.22	3.75	3.61
O=c1c2ccccc2sn1Cc1nnc(-c2cccc(Cl)c2)o1	6.15	5.21	16.7	9.15	–	–	–
CCOc1ccc(-c2nnc(C(Cc3ccccc3)n3sc4ccccc4c3=O)o2)cc1 (centres undefined)	56.1	40.6	61.3	71.8	–	–	–
O=c1c2ccccc2sn1C(Cc1cccc(F)c1)c1nnc(-c2cccc(Cl)c2)o1 (centres undefined)	27.4	16	31.6	35.6	–	–	–
O=c1c2ccccc2sn1Cc1nnc(Cc2ccccc2)o1	8.27	3.56	16.4	14.7	–	–	–
O=c1c2ccccc2sn1C(CCc1ccccc1)c1nnc(-c2cccc(Cl)c2)o1 (centres undefined)	23.9	26.1	35	33.9	–	–	–
O=c1c2ccccc2sn1C(Cc1ccccc1)c1nnc(-c2ccc(Cl)cc2)o1 (centres undefined)	53.5	53.2	70.5	63.2	–	–	–
N#Cc1ccc(-c2nnc(C(Cc3ccccc3)n3sc4ccccc4c3=O)o2)cc1 (centres undefined)	63.6	63.9	72.9	70.9	–	–	–
COc1ccc(Cc2nnc(Cn3sc4ccccc4c3=O)o2)cc1	5.96	5.27	7.9	8.68	–	–	–
O=c1c2ccccc2sn1C(Cc1ccccc1)c1nnc(-c2cccc(F)c2)o1 (centres undefined)	30.4	39	50.9	38.9	–	–	–
O=c1c2ccccc2sn1C(Cc1ccccc1)c1nnc(-c2ccco2)o1 (centres undefined)	44.3	52.3	64.7	57.7	–	–	–
O=c1c2ccccc2sn1C(Cc1ccccc1)c1nnc(Cc2ccccc2)o1 (centres undefined)	20.5	22.4	31.2	30.1	–	–	–
O=c1c2ccccc2sn1C(Cc1ccccc1)c1nnc(-c2cccc(Cl)c2)o1 (centres undefined)	29	34.3	42.1	43.1	–	–	–
O=c1c2ccccc2sn1Cc1nnc(-c2cccc(F)c2)o1	7.68	3.24	9.11	10.1	–	–	–
CCc1nnc(C(Cc2ccccc2)n2sc3ccccc3c2=O)o1 (centres undefined)	25.1	22.5	34.2	44.3	–	–	–
O=c1c2ccccc2sn1C(Cc1ccccc1)c1nnc(-c2ccccc2)o1 (centres undefined)	51.7	56.7	69.2	64.1	–	–	–
O=c1c2ccccc2sn1C(Cc1ccccc1)c1nnc(-c2ccncc2)o1 (centres undefined)	63.1	62.4	70.9	72.7	–	–	–
O=c1c2ccccc2sn1C(Cc1ccccc1)c1nnc(-c2cccs2)o1 (centres undefined)	43.7	52.3	69.8	59.7	–	–	–
O=c1c2ccccc2sn1C(Cc1ccccc1)c1nnc(-c2cccnc2)o1 (centres undefined)	55.8	58.1	70	62.5	–	–	–
COc1ccc(Cc2nnc(C(C)n3sc4ccccc4c3=O)o2)cc1 (centres undefined)	4.17	8.08	17.8	9.79	–	–	–
CCCc1nnc(C(Cc2ccccc2)n2sc3ccccc3c2=O)o1 (centres undefined)	34.9	25.6	36.7	46.2	–	–	–
O=c1c2ccccc2sn1C(Cc1ccccc1)c1nnc(-c2ccc(F)cc2)o1 (centres undefined)	51.1	60.3	75.7	59.1	–	–	–
Cc1nnc(C(Cc2ccccc2)n2sc3ccccc3c2=O)o1 (centres undefined)	22.3	20	31.6	40.4	–	–	–
